Assay results reported in PMC4159095 (Journal of medicinal chemistry, 2013).

What was measured:
GST-SHP2 PTP = assay: Enzymatic kinetic analyses; format: biochemical; conditions: Cryptotanshinone 25 μM
SHP2 = assay: Reversibility test by extensive washing of the enzyme-inhibitor complex; format: biochemical
SHP2 PTP domain = assay: Fluorescence titration; format: binding; conditions: increasing compound concentrations
Outline: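 Intrinsic tryptophan fluorescence of the GST-fused SHP2 PTP domain (purified), diluted in 20 mM Tris-HCl pH 7.5. Protein level is held constant while test compound is raised stepwise. Spectra are recorded on a luminescence spectrometer, and fluorescence is plotted against log compound concentration (M). The experiment was repeated twice; data are mean±S.E.M. of triplicates.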

[1] = tested on: IL-3-induced activation of Erk, Akt, Jak2, and Stat5; assay: IL-3 signaling in Ba/F3 cells, immunoblotting; format: cell-based
Outline: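 Ba/F3 cells were starved overnight in serum- and cytokine-free RPMI 1640, pretreated for 3 h with test compound (20 μM for the time course, graded concentrations for dose response), then stimulated with IL-3 (1.0 ng/mL) for set times or 10 min. RIPA lysates (50 μg protein) were run on 10% SDS-PAGE and immunoblotted for p-Erk, p-Akt, p-Jak2 and p-Stat5 with ECL detection. Blots were reprobed for total proteins; three repeats.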

Hela cells = assay: HeLa cell growth after control or SHP2 siRNA; format: cell-based; conditions: 24 hours treatment
Outline: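 HeLa cells were transfected with control or SHP2 siRNA (400 pmoles/8.0×10^5 cells). After 48 h they were exposed to test compound at graded concentrations or DMSO, and cell numbers were determined 24 h later. Treated knockdown and control cells were each normalized to their untreated counterparts. Knockdown was confirmed by anti-SHP2 immunoblot with β-actin as loading control. Triplicates; three experiments.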

[2] = tested on: WT mouse embryonic fibroblasts; assay: MEF cell growth; format: cell-based; conditions: Cryptotanshinone 20 μM
[3] = tested on: PTPN11E76K/+ mouse embryonic fibroblasts; assay: MEF cell growth; format: cell-based; conditions: Cryptotanshinone 20 μM
[4] = tested on: myeloid progenitors from PTPN11E76K/+ mice; assay: Colony-forming unit assay, GM-CSF; format: cell-based, mouse; conditions: GM-CSF 1.0 ng/mL, 7 days
Outline: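 Bone marrow from PTPN11E76K/+/Mx1-Cre+ and PTPN11+/+/Mx1-Cre+ mice was plated at 5×10^4 cells/mL in 0.9% methylcellulose IMDM with 30% FBS, glutamine, β-mercaptoethanol and GM-CSF (1.0 ng/mL), with test compound at varying doses or DMSO. CFU-GM and CFU-M colonies were counted after 7 days at 37°C in 5% CO2 and normalized to colonies from DMSO-treated WT cells. Triplicates, two independent experiments.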

[5] = tested on: myeloid blasts from JMML patients with the PTPN11E76K/+ mutation; assay: Colony-forming unit assay, GM-CSF; format: cell-based, human; conditions: GM-CSF 1.0 ng/mL, 14 days
Outline: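 Bone marrow cells or splenocytes from JMML patients carrying PTPN11E76K/+ were plated at 5×10^4 cells/mL in 0.9% methylcellulose IMDM with 30% FBS, glutamine (10^-4 M), β-mercaptoethanol (3.3×10^-5 M) and GM-CSF (1.0 ng/mL), plus test compound at varying doses or matching DMSO. After 14 days at 37°C in 5% CO2, CFU-GM and CFU-M colonies were counted and normalized to DMSO-treated cells. Three patient samples were run in triplicate.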

[6] = tested on: JMML cells (PTPN11E76K/+); assay: Total cell number in GM-CSF-containing medium; format: cell-based, human
[7] = tested on: U937 human lymphoma cells (PTPN11 G60R); assay: Cell proliferation assay; format: cell-based; conditions: 48 hours
[8] = tested on: H661 human lung cancer cells (PTPN11 N58S); assay: Cell proliferation assay; format: cell-based; conditions: 48 hours
U937 cells = assay: Apoptosis, Annexin V staining, FACS; format: cell-based, human; conditions: 24 hours
H661 cells = assay: Cell cycle analysis; format: cell-based, human
[9] = molecular target: T1, SHP2 PTP domain (GST-SHP2 PTP) (Homo sapiens, UniProt Q06124); format: biochemical; conditions: phospho-EGFR peptide substrate
T1 sequence (Q06124 247-517 limits assumed): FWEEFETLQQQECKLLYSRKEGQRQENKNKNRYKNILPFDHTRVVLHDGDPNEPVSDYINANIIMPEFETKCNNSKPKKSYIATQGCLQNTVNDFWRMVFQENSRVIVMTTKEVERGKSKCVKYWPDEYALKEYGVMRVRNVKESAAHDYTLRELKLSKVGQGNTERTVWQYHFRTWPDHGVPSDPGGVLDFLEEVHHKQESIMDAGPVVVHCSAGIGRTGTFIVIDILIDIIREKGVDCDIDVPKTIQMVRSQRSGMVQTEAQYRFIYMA
Outline: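 In-house purified GST-SHP2 PTP domain (0.5 μg) was preincubated with test compound at various concentrations for 30 min at room temperature. Buffer: 25 mM Tris-HCl pH 7.4, 50 mM NaCl, 5 mM DTT, 2.5 mM EDTA. EGFR pTyr peptide (DADEpYLIPQQG) was added to 0.2 mM final, then 30°C for 30 min. Released phosphate was detected with Malachite Green, reading OD620 after 10 min.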

SHP1 = assay: In vitro phosphatase activity assay, phospho-EGFR peptide substrate; format: biochemical

SMILES: C[C@H]1COC2=C1C(=O)C(=O)c1c2ccc2c1CCCC2(C)C [Cryptotanshinone]
- change of Vmax by inhibitor (GST-SHP2 PTP): decreased
- type of inhibition (GST-SHP2 PTP): mixed-type inhibitor
- reversibility of SHP2 inhibition (SHP2): irreversible inhibitor
- quenching of SHP2 fluorescence (SHP2 PTP domain): strong quenching of SHP2 fluorescence in a dose-dependent manner
- tyrosine-phosphorylation of Gab2 and Gab2-SHP2 interaction [1]: markedly decreased
- IL-3-induced activation of Erk, Akt, Jak2, and Stat5 (phosphorylation levels) ([1]; 3 hours pretreatment, IL-3 1.0 ng/mL): greatly suppressed
- proliferation of control siRNA cells (Hela cells): decreased
- sensitivity of SHP2-depleted cells (Hela cells; SHP2 siRNA): much less sensitive
- cell growth of WT MEFs [2]: decreased cell growth
- cell growth of PTPN11E76K/+ MEFs [3]: decreased cell growth
- sensitivity of PTPN11E76K/+ MEFs relative to WT [3]: more sensitive
- colony-forming capabilities of mutant SHP2-expressing progenitors [4]: significantly reduced
- colony formation of JMML myeloid blasts [5]: exquisitely sensitive
- total cell number of JMML cells [6]: greatly decreased
- cell proliferation of U937 cells [7]: decreased cell proliferation in a dose-dependent manner
- cell proliferation of H661 cells [8]: decreased cell proliferation in a dose-dependent manner
- apoptosis in U937 cells (U937 cells): robust induction of apoptosis
- cell cycle effect in H661 cells (H661 cells): G1-S arrest

SMILES: Cc1coc2c1C(=O)C(=O)c1c-2ccc2c(C)cccc12 [Tanshinone I]
- SHP2 IC50, fold lower than that of Cryptotanshinone [9]: 8.75 fold
- selectivity between SHP2 and SHP1 (SHP1): no selectivity between SHP2 and SHP1

SMILES: Cc1cccc2c3c(ccc12)C1=C(C(=O)C3=O)[C@@H](C)CO1 [Dihydrotanshinone]
- SHP2 IC50, fold lower than that of Cryptotanshinone [9]: 5.71 fold
- selectivity between SHP2 and SHP1 (SHP1): no selectivity between SHP2 and SHP1

SMILES: Cc1coc2c1C(=O)C(=O)c1c-2ccc2c1CCCC2(C)C [Tanshinone IIA]
- SHP2 IC50, fold lower than that of Cryptotanshinone [9]: 8.69 fold
- selectivity between SHP2 and SHP1 (SHP1): no selectivity between SHP2 and SHP1
